Data published in ChEMBL document CHEMBL1123254, “Dopamine receptor modulation by Pro-Leu-Gly-NH2 analogues possessing cyclic amino acid residues at the C-terminal position” (J Med Chem, 1986).
Where a SMILES comes first, the peptide text is derived from it.

Tests used:
[1] = organism: Bos taurus; assay: Enhancement of [3H]ADTN to dopamine receptors at concentration of 100 nM
In short: (§1)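 Bovine caudate homogenized in 50 mM Tris-HCl pH 7.7 and spun twice at 40000 g. Pellet taken up in 50 mM Tris pH 7.1 with 0.1% ascorbic acid, 120 mM NaCl, 5 mM KCl, 2 mM CaCl2 and 10 μM pargyline. 0.4-0.6 mg protein incubated with 8 nM [3H]ADTN ± peptide (1, 10 or 100 nM), triplicate, 37 °C. Bound ligand collected by GF/B filtration and counted by scintillation.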

[2] = organism: Bos taurus; assay: Enhancement of [3H]ADTN to dopamine receptors at concentration of 10 nM; in short: as §1
[3] = organism: Bos taurus; assay: Enhancement of [3H]-ADTN to dopamine receptors at concentration of 1 nM; in short: as §1

Question: Which Enhancement [1] does the source give for `CC(C)C[C@H](NC(=O)[C@@H]1CCCN1)C(=O)NCC(N)=O` (H-Pro-Leu-Gly-NH2) here?
Answer: Its Enhancement is 46.2%.

Question: And the Enhancement [2]?
Answer: Its Enhancement is 28%.

Question: And the Enhancement [3]?
Answer: The Enhancement was 16%.
